Source: PubChem
Rows were chosen to be rich in hits. Some 1.7% of all compounds tested hit in one or more screens of this group.
CSC inhib = cancer stem cell inhibition. cancer stem cell-like cells viability, luminescence. inhibition, % at 7.5 µM. 300,000 tested, 1.1% active; in the data active = inhibition above about 75%; inconclusive = no clear call, values can overlap the other calls; tested in HMLE shEcad cells
SKKanGAS inh = blocks kanamycin growth of S. pyogenes SKKanGAS strain; BacTiter-Glo, 6 h; inhibition, % at 7.5 µM; 300,000 tested, 1.3% active; AID 1662;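 active = mean replicate score, as percent of positive control median, at least 50; inconclusive = mean below 50 but one replicate at or above 50; inactive = mean and every replicate below 50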;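 also: strain carries kanamycin resistance gene driven by streptokinase promoter and grows in 40 µg/ml kanamycin; loss of luminescence reflects streptokinase promoter inhibition or plain growth inhibition; 0% = median of DMSO wells and 100% = positive control at its reference dose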
PglD DTNB = PglD (C. jejuni) enzyme inhibition. purified PglD enzyme, DTNB colorimetric CoA detection. inhibition, % at 12.5 µM. 360,000 tested, 0.098% active. AID 602405; in the data active = inhibition above about 16%, passing the limit was not always enough; inconclusive = no clear call, values can overlap the other calls
Rtt109 HAT inh = blocks Candida albicans Rtt109/Vps75 acetyltransferase activity. Q5AAJ8. inhibition, % at 34.9 µM. purified Rtt109/Vps75, ThioGlo CoA-SH fluorescence, 4 h. AID 540336. 330,000 tested, 0.16% active;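 active = inhibition of at least 50% in every replicate; inconclusive = best replicate reaches 50% inhibition but some replicates fall short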
Target sequence (Q5AAJ8 whole entry, looked up): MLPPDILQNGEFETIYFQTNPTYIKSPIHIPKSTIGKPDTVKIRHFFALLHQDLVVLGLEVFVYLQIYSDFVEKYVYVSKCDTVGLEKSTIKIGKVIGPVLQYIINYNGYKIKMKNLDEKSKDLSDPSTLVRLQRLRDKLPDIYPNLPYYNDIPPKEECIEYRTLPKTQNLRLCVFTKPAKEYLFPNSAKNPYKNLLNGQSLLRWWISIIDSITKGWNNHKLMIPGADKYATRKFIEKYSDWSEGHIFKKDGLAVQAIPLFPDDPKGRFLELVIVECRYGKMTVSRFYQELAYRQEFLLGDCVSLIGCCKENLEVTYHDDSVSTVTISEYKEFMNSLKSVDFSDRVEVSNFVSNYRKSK
FN deposition inh = fibronectin deposition inhibition | AH1F fibroblasts, Alexa488-fibronectin deposition fluorescence, overnight | inhibition, % at 12.6 µM | 350,000 tested, 0.086% active | AID 743247;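 active = mean inhibition across replicates of 30% or more, regardless of how many single replicates reach that level; inconclusive = mean under 30% yet at least half of replicates reach 30%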;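 also: positive control wells lacked labelled fibronectin entirely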
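test system = AH1F fibroblasts assembling fluorescent fibronectin matrix | quantity = 10000 AH1F cells per well | buffer or medium = DMEM plus 2% serum, read in PBS | doses = single dose, pinned | incubation = 1 h cell attachment, overnight exposure to compound and label | detection = fluorescence at 485 nm excitation, 525 nm emission | read-out basis = inhibition from reduced deposited-fibronectin fluorescence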
PfHsp90 set2 = reduces growth (ATP signal) of yeast expressing P. falciparum Hsp90. S. cerevisiae expressing PfHsp90, BacTiter-Glo ATP, 48 h; yeast lacking PDR1 and PDR3 efflux regulators. 310,000 tested, 0.32% active. inhibition, % at 9.4 µM;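 active = every replicate shows inhibition above about 80%, whatever the replicate mean, limit read from the data; inconclusive = mean inhibition reaches the set limit but some replicate falls short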;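 also: 0% = DMSO neutral controls and 100% = 20 µM radicicol positive controls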
* hit, by the source's call; ? = inconclusive; nt = no result given.

SMILES	CSC inhib	SKKanGAS inh	PglD DTNB	Rtt109 HAT inh	FN deposition inh	PfHsp90 set2
O=C(/C=C/c1ccccc1Cl)c1ccccc(=O)c1O	108*	90*	nt	-4	nt	96*
COc1ccc2sc(C)[n+](C)c2c1	-2	-5	9	-3	4	-7
CCC(C(=O)Nc1cc(OC)c(NC(=O)c2ccccc2)cc1OC)c1ccccc1 (centres undefined)	79*	2	3	-2	4	-2
COc1ccc2sc(-c3ccccc3OC)c(-c3ccc(O)cc3)c2c1	109*	nt	-7	12	-6	107*
COc1ccccc1C#Cc1cnc2c(c1)C(=O)N([C@H](C)CO)C[C@H](C)[C@H](CN(C)C(C)=O)O2	nt	nt	-1	nt	nt	nt
O=C(Nc1nc(-c2ccccn2)cs1)c1cccc(-n2cnnn2)c1	32	53*	0	2	-1	-10
CC1(C)CCCN(C(=O)N2c3ccccc3Sc3ccccc32)C1	24	80*	-1	9	-19	-15
Cc1ccc(O)c(CNc2cccc3cccnc23)c1	20	8	nt	-12	nt	-8
CC(C)NC(=O)N(C)C[C@H]1Oc2ccc(NS(=O)(=O)c3cccs3)cc2CC(=O)N([C@H](C)CO)C[C@@H]1C	nt	nt	-2	nt	nt	nt
C[C@@H]1CN([C@H](C)CO)C(=O)Cc2cc(NC(=O)Cc3ccccc3)ccc2O[C@@H]1CN(C)C	nt	nt	-4	nt	nt	nt
C[C@H]1CN([C@@H](C)CO)C(=O)c2cccc(NS(=O)(=O)c3ccccc3)c2O[C@H]1CN(C)S(=O)(=O)c1ccc(F)cc1	nt	nt	-1	nt	nt	nt
CCC(=O)N1C[C@@H](C)[C@@H](OC)CN(C)C(=O)c2cc(NC(=O)c3cc(C)on3)ccc2OC[C@@H]1C	nt	nt	nt	nt	-2	nt
c1ccc(-c2nnc(-c3ccccn3)nc2NC2CCCCC2)cc1	-11	104*	-8	2	5	103*
COc1ccc([C@H]2C/C=C\C[C@H](c3ccc4c(c3)OCO4)NC(=O)[C@H](c3ccccc3)CC(=O)N2)c(OC)c1	nt	nt	nt	nt	0	nt
COc1ccc(-c2nn(-c3ccccc3)cc2/C=C/C(=O)N2CCN(c3ccccn3)CC2)cc1	-6	60*	nt	-2	-4	3
Cc1ccc(-c2cc(NC(=O)CCl)n(-c3ccccc3)n2)cc1	96*	12	2	1	-13	-25
C=CCn1c(O)c(C2=c3ccccc3=NC2=O)c2ccccc21	96*	6	2	-2	-6	110*
O=C1C2C3C=CC(CNS(=O)(=O)c4ccccc4)(O3)C2C(=O)N1c1ccc(Cl)cc1 (centres undefined)	-3	-13	nt	3	2	105*
C/C=C/c1ccc([C@H]2[C@@H](CO)N(S(=O)(=O)CC)[C@@H]2CN(C)C(=O)CC)cc1	nt	nt	nt	nt	-1	nt
O=C(N/N=C/c1ccc(O)cc1)c1[nH]c2ccc(Br)cc2c1-c1ccccc1	51	?	nt	6	-16	21
COc1ccc(N2C(=O)CC(N3CCC(O)(c4ccc(Cl)cc4)CC3)C2=O)cc1 (centres undefined)	-4	-3	0	8	nt	-8
CCOC(=O)N1CCC(Nc2ccc(N3C(=O)C4CCCCC4C3=O)cc2[N+](=O)[O-])CC1 (centres undefined)	17	-9	-3	39	-3	-6
CCC(NC(=O)Nc1nnc(C(F)(F)F)s1)(C(F)(F)F)C(F)(F)F	-17	118*	nt	-14	nt	10
Cc1ccc(Sc2nc(C)c([N+](=O)[O-])c(C)c2C#N)cc1	58	21	1	nt	2	nt
O=c1c2cn[nH]c2nc(SCc2ccccc2F)n1-c1ccc(Br)cc1	105*	5	nt	9	-8	-17
SMILES	CSC inhib	SKKanGAS inh	PglD DTNB	Rtt109 HAT inh	FN deposition inh	PfHsp90 set2
CCN(CC)c1nc(SCCOC(=O)Nc2ccccc2)nc(N(CC)CC)n1	81*	10	7	-5	nt	17
Cc1ccc(CN2[C@@H]3c4ccccc4C[C@@H]3OCCS2(=O)=O)cc1	-6	-3	2	0	-9	-4
COc1ccc2c3c(n(C)c2c1)[C@@H](CO)N(Cc1ccccc1OC)CC31CCN(CC2CC2)CC1	nt	nt	nt	nt	5	nt
COc1cc([C@@H]2c3cc4c(cc3[C@@H](O)[C@H]3COC(=O)[C@H]23)OCO4)cc(OC)c1O[Si](C)(C)C(C)(C)C	127*	40	-5	-10	3	16
CS(=O)(=O)Nc1ccc2c(c1)[C@@H]1C[C@H](CC(=O)N3CCOCC3)O[C@@H](CO)[C@@H]1O2	nt	nt	0	nt	1	nt
C[C@H]1CN([C@@H](C)CO)C(=O)Cc2cc(NC(=O)Nc3cccc4ccccc34)ccc2O[C@H]1CN(C)S(=O)(=O)c1ccccc1	nt	nt	6	nt	nt	nt
